Calls of active or inactive are those of the source.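 Rule for the calls, unless noted: active = viability at or under a set limit in both replicates, limit being median viability minus 3 SD (cut at about 48% in these data, passing the limit was not always enough); inconclusive = at or under the limit in just one replicate; inactive = at or above the limit in both replicates.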
Legend:
[1] = reduced viability of SK-BR-3 breast cancer cells – cell-based, 24 h, human, pilot screen (AID 572;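 active = viability at or below 10% of carrier control in both of two separate runs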;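 note: compound exposure lasted between 18 and 24 h rather than exactly 24 h; 100% = carrier-treated control wells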); conditions: SK-BR-3 viability, CellTiter-Glo luminescence, at 10 µM, stronger effect = lower value
[2] = HUVEC growth inhibition – cell-based, human, primary screen (AID 575;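 active = viability at or below 30% in both replicate assays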;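 note: 100% = median of untreated cell wells with 0.1% DMSO on each plate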); conditions: HUVEC proliferation, CellTiter-Glo luminescence, 72 h; at 10 µM; stronger effect = lower value
Outline: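 System: primary human umbilical vein endothelial cells; Quantity: 1250 endothelial cells in each well; Buffer or medium: supplemented EBM, 2% fetal bovine serum; Doses: one dose, 10 µM final, 0.1% DMSO; Incubation: 72 h compound incubation; Technique: ATP-based CellTiter-Glo luminescent read; Evaluation: percent of median DMSO-control luminescence; Controls: vehicle and MePR control wells.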

[3] = H69AR cell proliferation blockers – human, duplicate replicates, primary screen (AID 580); conditions: H69AR lung tumor cells viability, ATP luminescence, 72 h; at 10 µM; stronger effect = lower value;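 note: 100% = mean luminescence of untreated wells and 0% = no signal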
[4] = MRP1 drug-resistance reversers in H69AR cells – cell-based, doxorubicin co-treatment, pilot screen (AID 601;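 active = viability loss from added drug above about 55%, and viability with drug at most 40%, in both replicates, limit read from the data, passing the limit was not always enough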); conditions: CellTiter-Glo, 72 h, at 10 µM; for differential viability (reversal): stronger effect = higher value
[5] = yeast transport mutant growth inhibition pilot in 384-well plates, post-Golgi transport modulator project (AID 636; in the data active = inhibition above about 31%); conditions: absorbance 615 nm, about 18 h, stronger effect = higher value
[6] = growth suppression of yeast trafficking mutant, preliminary HTS, modulators of trafficking downstream of Golgi apparatus project, 1536-format plate, OD 615 nm (AID 637; in the data active = inhibition above about 30%); conditions: yeast transport mutant growth, absorbance 615 nm, 18 h; stronger effect = higher value
[7] = H69AR cells + 2 uM doxorubicin, measured here: viability with 2 uM doxorubicin, stronger effect = lower value
[8] = H69AR cells, compound alone cytotoxicity

SMILES	viability [1]	viability [2]	viability [3]	differential viability (reversal) ([4]; H69AR cells + 2 uM doxorubicin)	viability [4, 7] [%]	viability [4, 8] [%]	inhibition [5]	inhibition [6]
CC1CN(CC(O)COc2ccccc2C(C)(C)C)CC(C)O1 (stereo not drawn)	130% (inactive)	114% (inactive)	78% (inactive)	-11.3% (inactive)	89.3	78	-0.26% (inactive)	0.49% (inactive)
CC(c1ccco1)N(Cc1ccco1)C(=O)Nc1ccccc1 (stereo not drawn)	108% (inactive)	76.3% (inactive)	91.2% (inactive)	23.7% (inactive)	67.6	91.2	1.69% (inactive)	6.72% (inactive)
COc1ccc(S(=O)(=O)Nc2ccccc2SC)cc1C	94% (inactive)	87.8% (inactive)	87% (inactive)	-8.52% (inactive)	95.5	87	-6.99% (inactive)	0% (inactive)
CCOC(=O)c1sc(NC(=O)CSc2ncn(-c3ccccc3)n2)nc1C	109% (inactive)	97.5% (inactive)	82.9% (inactive)	-5.19% (inactive)	88.1	82.9	-7.95% (inactive)	3.09% (inactive)
Cc1ccc(OCC(O)Cn2c(NCCc3ccccc3)nc3c2c(=O)[nH]c(=O)n3C)cc1 (stereo not drawn)	60% (inactive)	88.8% (inactive)	93.9% (inactive)	-5.09% (inactive)	99	93.9	-3.97% (inactive)	-1.27% (inactive)
Cc1cccc(NC(=O)CSc2nnc(-c3ccccc3C)o2)c1	87% (inactive)	107% (inactive)	75.4% (inactive)	3.35% (inactive)	72	75.4	-5.95% (inactive)	-7.27% (inactive)
COC(=O)c1ccc(CSc2nc3ccccc3s2)o1	101% (inactive)	88.7% (inactive)	85% (inactive)	-19.3% (inactive)	104	85	-4.93% (inactive)	-3.09% (inactive)
CCCC(=O)n1nc(-c2ccc(OC)cc2)nc1N	101% (inactive)	93.6% (inactive)	105% (inactive)	7% (inactive)	98.3	105	-1.56% (inactive)	5.74% (inactive)
COC(=O)c1ccc(CSc2nnnn2Cc2ccccc2)cc1	111% (inactive)	98.6% (inactive)	86% (inactive)	0.715% (inactive)	85.2	86	-4.13% (inactive)	-2.36% (inactive)
O=C(NCCCN1CCOCC1)c1cc(-c2ccc(Cl)cc2)on1	88% (inactive)	103% (inactive)	94.1% (inactive)	15.9% (inactive)	78.2	94.1	-6.8% (inactive)	0.55% (inactive)
Cc1ccn2cc(CCNC(=O)CC(C)(C)C)nc2c1	89% (inactive)	113% (inactive)	97.9% (inactive)	9.27% (inactive)	88.6	97.9	-4.19% (inactive)	-2.36% (inactive)
CC(C)N(Cc1nc(-c2ccc(Cl)cc2)no1)C(=O)CN(C)S(=O)(=O)c1ccc(Cl)cc1	95% (inactive)	66.3% (inactive)	78.7% (inactive)	-7.31% (inactive)	86.1	78.7	-0.68% (inactive)	1.29% (inactive)
O=c1[nH]c2cc3c(cc2cc1C(c1nnnn1C1CCCCC1)N1CCSCC1)OCCO3 (stereo not drawn)	97% (inactive)	93.1% (inactive)	98.8% (inactive)	-1.53% (inactive)	100	98.8	-0.81% (inactive)	1.45% (inactive)
CCCCCc1c(C)nc(SCC(=O)O)[nH]c1=O	108% (inactive)	108% (inactive)	111% (inactive)	14% (inactive)	97.1	111	1.23% (inactive)	-3.39% (inactive)
CC1=Nn2c(nnc2-c2ccccc2)SC1	96% (inactive)	105% (inactive)	95.2% (inactive)	17.6% (inactive)	77.7	95.2	-0.93% (inactive)	0% (inactive)
Cc1[nH]nc2c1C(c1ccc(F)cc1)C1=C(CC(C)(C)CC1=O)N2 (stereo not drawn)	126% (inactive)	102% (inactive)	87.4% (inactive)	-0.39% (inactive)	87.8	87.4	-5.14% (inactive)	3.97% (inactive)
CCN(CC)S(=O)(=O)c1ccc(NC(=O)Cn2cnc3ccccc3c2=O)cc1	87% (inactive)	85.9% (inactive)	93.8% (inactive)	8.02% (inactive)	85.8	93.8	0.96% (inactive)	-1.29% (inactive)
CC1CCN(S(=O)(=O)c2ccc(Br)s2)CC1	98% (inactive)	91.1% (inactive)	87.5% (inactive)	6.46% (inactive)	81.1	87.5	-2.6% (inactive)	-1.8% (inactive)

SMILES	viability [1]	viability [2]	viability [3]	differential viability (reversal) ([4]; H69AR cells + 2 uM doxorubicin)	viability [4, 7] [%]	viability [4, 8] [%]	inhibition [5]	inhibition [6]
CCCCc1ccc(NC(=O)N[C@H](C(=O)O)C(C)C)cc1	119% (inactive)	82.6% (inactive)	95% (inactive)	-0.205% (inactive)	95.2	95	-2.05% (inactive)	-5.32% (inactive)
O=S1(=O)C=C(Oc2ccc(F)cc2)c2ccccc21	100% (inactive)	101% (inactive)	92.5% (inactive)	4.02% (inactive)	88.5	92.5	-7.03% (inactive)	1.27% (inactive)
CCOC(=O)c1c(N)c(C#N)nn1-c1ccccc1C(=O)OC	96% (inactive)	109% (inactive)	92.3% (inactive)	6.05% (inactive)	86.2	92.3	-5.87% (inactive)	0.73% (inactive)
CCOC(=O)Nc1nnc(-c2ccccc2OC)s1	86% (inactive)	98.2% (inactive)	93.9% (inactive)	0.53% (inactive)	93.3	93.9	-0.14% (inactive)	-4.68% (inactive)
Cn1c(-c2ccc(F)cc2)cnc1SCC(=O)Nc1ccccc1N1CCOCC1	94% (inactive)	103% (inactive)	102% (inactive)	12.9% (inactive)	88.8	102	-7.57% (inactive)	-4.55% (inactive)
Cn1c(=O)n(CCC(=O)O)c2ccccc21	93% (inactive)	111% (inactive)	97.2% (inactive)	13.1% (inactive)	84.1	97.2	-7.67% (inactive)	5% (inactive)
Cn1c(=O)[nH]c(=O)c2c1nc(Br)n2CCCSc1nc2ccccc2o1	89% (inactive)	36.2% (inactive)	23.8% (active)	-9.42% (inactive)	33.3	23.8	-4.13% (inactive)	-4.55% (inactive)
CC1C/C=C/C=C/C=C/C=C/C(O[C@@H]2O[C@H](C)[C@@H](O)[C@H](N)[C@@H]2O)CC2OC(O)(CC(O)CC3OC3/C=C/C(=O)O1)CC(O)C2C(=O)O (stereo partly drawn)	121% (inactive)	99.7% (inactive)	92.3% (inactive)	8.26% (inactive)	84.1	92.3	2.6% (inactive)	-2.67% (inactive)
CCOC(=O)C1=C[C@]2(CC)CCCN3CCc4c(n1c1ccccc41)[C@@H]32	70% (inactive)	49.9% (inactive)	80.1% (inactive)	16.4% (inactive)	63.7	80.1	-0.26% (inactive)	-1.67% (inactive)
Cc1csc(NC(=O)c2ccoc2C)n1	103% (inactive)	84.6% (inactive)	86.3% (inactive)	-5.44% (inactive)	91.8	86.3	-4.66% (inactive)	-8.39% (inactive)
O=C(NCCCN1CCCC1=O)C1CCN(S(=O)(=O)N2CCOCC2)CC1	90% (inactive)	118% (inactive)	100% (inactive)	5.27% (inactive)	94.8	100	5.41% (inactive)	-1.45% (inactive)
C1CNCCNCCNCCN1	101% (inactive)	113% (inactive)	95.7% (inactive)	0.16% (inactive)	95.5	95.7	-0.26% (inactive)	2.83% (inactive)
COc1ccc(C(=O)NCCC(C)C)cc1S(=O)(=O)N1CCOCC1	98% (inactive)	98.8% (inactive)	102% (inactive)	7.34% (inactive)	94.2	102	-9.86% (inactive)	2.73% (inactive)
O=C(O)CCNC(=O)c1ccccc1	84% (inactive)	99.1% (inactive)	98.7% (inactive)	7.94% (inactive)	90.7	98.7	2.47% (inactive)	1.17% (inactive)
CCCn1cnc2c(cnn2-c2ccc(F)cc2)c1=O	100% (inactive)	90.9% (inactive)	98.8% (inactive)	1.56% (inactive)	97.3	98.8	-0.78% (inactive)	0.16% (inactive)
Cc1c(C)n(C(=O)CN2CCN(c3ccccn3)CC2)c2ccccc12	102% (inactive)	81.2% (inactive)	81.7% (inactive)	-0.845% (inactive)	82.5	81.7	-5.2% (inactive)	-2.73% (inactive)
O=C(O)C1C2C=CC(C3CC23)C1C(=O)NCCc1ccccc1 (stereo not drawn)	101% (inactive)	89.7% (inactive)	98% (inactive)	6.28% (inactive)	91.7	98	-5.81% (inactive)	-3.93% (inactive)
O=C(Nc1cccc(NC(=O)c2ccco2)c1)c1ccc2c(c1)OCO2	106% (inactive)	61% (inactive)	82.4% (inactive)	-4.39% (inactive)	86.8	82.4	-1.18% (inactive)	21.2% (inactive)

— PubChem BioAssay
